{"source": "ChEMBL document CHEMBL3259728", "about": "“Design, synthesis and biological evaluation of some novel substituted quinazolines as antitumor agents” (2014)", "type_in_all_cases": "functional", "key": {"[1]": {"test": "Growth inhibition of human Hs578T cells at 10 uM after 48 hrs by SRB assay", "settings": "Hs-578T, read-out: GI", "how_it_was_run": "(§1)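 NCI-60 primary one-dose screen run at the US NCI, with human tumour lines from nine cancer types. Compound added once at 10^-5 M, followed by 48 h incubation. End point was sulforhodamine B protein staining read spectrophotometrically. Result given as percent growth of treated cells against untreated controls, reported as % growth inhibition.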"}, "[2]": {"test": "Growth inhibition of human OVCAR4 cells at 10 uM after 48 hrs by SRB assay", "settings": "OVCAR-4, 48 h, read-out: GI", "how_it_was_run": "as §1"}, "[3]": {"tested_on": "T47D", "test": "Growth inhibition of human T47D cells assessed as cell growth at 10^-4 M after 48 hrs by SRB assay", "settings": "read-out: Activity"}, "[4]": {"test": "Growth inhibition of human MOLT4 cells at 10 uM after 48 hrs by SRB assay", "settings": "MOLT-4, 48 h, read-out: GI", "how_it_was_run": "as §1"}, "[5]": {"tested_on": "MDA-MB-468", "test": "Growth inhibition of human MDA-MB-468 cells assessed as cell growth at 10^-8 M after 48 hrs by SRB assay", "settings": "MDA-MB-468, 48 h, read-out: Activity"}, "[6]": {"test": "Growth inhibition of human RXF393 cells assessed as cell growth at 10^-7 M after 48 hrs by SRB assay", "settings": "RXF 393, 48 h, read-out: Activity"}, "[7]": {"test": "Growth inhibition of human SF539 cells assessed as cell growth at 10^-6 M after 48 hrs by SRB assay", "settings": "SF-539, 48 h, read-out: Activity"}, "[8]": {"tested_on": "CCRF-CEM", "test": "Growth inhibition of human CCRF-CEM cells at 10 uM after 48 hrs by SRB assay", "settings": "read-out: GI", "how_it_was_run": "(§2)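 NCI primary one-dose screen. A single concentration of 10^-5 M was added to the cell culture, followed by 48 h incubation and an SRB protein-dye endpoint read spectrophotometrically. Results are growth percentage relative to untreated control cells, reported as % growth inhibition.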"}, "[9]": {"test": "Growth inhibition of human HCT15 cells assessed as cell growth at 10^-7 M after 48 hrs by SRB assay", "settings": "HCT-15, 48 h, read-out: Activity"}, "[10]": {"tested_on": "SNB-75", "test": "Growth inhibition of human SNB75 cells at 10 uM after 48 hrs by SRB assay", "settings": "SNB-75, 48 h, read-out: GI", "how_it_was_run": "as §1"}, "[11]": {"tested_on": "CAKI-1", "test": "Growth inhibition of human CAKI-1 cells at 10 uM after 48 hrs by SRB assay", "settings": "CAKI-1, 48 h, read-out: GI", "how_it_was_run": "as §2"}, "[12]": {"test": "Growth inhibition of human OVCAR8 cells at 10 uM after 48 hrs by SRB assay", "settings": "OVCAR-8, 48 h, read-out: GI", "how_it_was_run": "as §1"}, "[13]": {"test": "Growth inhibition of human UO31 cells at 10 uM after 48 hrs by SRB assay", "settings": "UO-31, 48 h, read-out: GI", "how_it_was_run": "as §1"}, "[14]": {"tested_on": "SK-MEL-5", "test": "Growth inhibition of human SK-MEL-5 cells assessed as cell growth at 10^-5 M after 48 hrs by SRB assay", "settings": "SK-MEL-5, 48 h, read-out: Activity"}, "[15]": {"tested_on": "IGROV-1", "test": "Growth inhibition of human IGROV1 cells at 10 uM after 48 hrs by SRB assay", "settings": "IGROV-1, 48 h, read-out: GI", "how_it_was_run": "as §1"}, "[16]": {"tested_on": "HOP-62", "test": "Growth inhibition of human HOP62 cells at 10 uM after 48 hrs by SRB assay", "settings": "HOP-62, 48 h, read-out: GI", "how_it_was_run": "as §1"}, "[17]": {"tested_on": "NCI-H226", "test": "Growth inhibition of human NCI-H226 cells at 10 uM after 48 hrs by SRB assay", "settings": "NCI-H226, 48 h, read-out: GI", "how_it_was_run": "as §1"}, "[18]": {"tested_on": "HL-60(TB)", "test": "Growth inhibition of human HL-60(TB) cells at 10 uM after 48 hrs by SRB assay", "settings": "HL-60, 48 h, read-out: GI", "how_it_was_run": "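NCI 60-cell-line primary screen: compound added at single concentration 10^-5 M, cultures incubated 48 h; end point by sulforhodamine B protein staining read spectrophotometrically; result given as growth percentage of treated versus untreated control cells, reported as % growth inhibition.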"}, "[19]": {"tested_on": "CCRF-CEM", "test": "Growth inhibition of human CCRF-CEM cells assessed as cell growth at 10^-5 M after 48 hrs by SRB assay", "settings": "read-out: Activity", "how_it_was_run": "(§3)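 Five-dose NCI panel protocol. Each dose (10^-4 to 10^-8 M, 10-fold steps) was given as 48 h continuous exposure, and protein was measured by SRB staining. Percentage growth at each level is [(Ti−Tz)/(C−Tz)]×100, where Tz is time-zero absorbance and C is untreated control.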"}, "[20]": {"tested_on": "SK-MEL-5", "test": "Growth inhibition of human SK-MEL-5 cells at 10 uM after 48 hrs by SRB assay", "settings": "SK-MEL-5, 48 h, read-out: GI", "how_it_was_run": "as §1"}, "[21]": {"test": "Growth inhibition of human LOXIMVI cells at 10 uM after 48 hrs by SRB assay", "settings": "LOX IMVI, read-out: GI", "how_it_was_run": "as §1"}, "[22]": {"test": "Growth inhibition of human EKVX cells at 10 uM after 48 hrs by SRB assay", "settings": "read-out: GI", "how_it_was_run": "as §1"}, "[23]": {"tested_on": "NCI-H226", "test": "Growth inhibition of human NCI-H226 cells assessed as cell growth at 10^-6 M after 48 hrs by SRB assay", "settings": "NCI-H226, 48 h, read-out: Activity"}, "[24]": {"tested_on": "NCI-H460", "test": "Growth inhibition of human NCI-H460 cells at 10 uM after 48 hrs by SRB assay", "settings": "NCI-H460, 48 h, read-out: GI", "how_it_was_run": "as §1"}, "[25]": {"tested_on": "DU-145", "test": "Growth inhibition of human DU145 cells assessed as cell growth at 10^-5 M after 48 hrs by SRB assay", "settings": "DU-145, 48 h, read-out: Activity", "how_it_was_run": "as §3"}, "[26]": {"test": "Growth inhibition of human HCC2998 cells at 10 uM after 48 hrs by SRB assay", "settings": "HCC 2998, 48 h, read-out: GI", "how_it_was_run": "as §1"}, "[27]": {"tested_on": "MDA-MB-231", "test": "Growth inhibition of human MDA-MB-231 cells at 10 uM after 48 hrs by SRB assay", "settings": "MDA-MB-231, 48 h, read-out: GI", "how_it_was_run": "as §1"}, "[28]": {"tested_on": "COLO 205", "test": "Growth inhibition of human COLO205 cells at 10 uM after 48 hrs by SRB assay", "settings": "COLO 205, 48 h, read-out: GI", "how_it_was_run": "as §2"}, "[29]": {"test": "Growth inhibition of human BT549 cells assessed as cell growth at 10^-5 M after 48 hrs by SRB assay", "settings": "BT-549, 48 h, read-out: Activity", "how_it_was_run": "as §3"}, "[30]": {"test": "Growth inhibition of human SF295 cells assessed as cell growth at 10^-7 M after 48 hrs by SRB assay", "settings": "SF-295, 48 h, read-out: Activity"}, "[31]": {"tested_on": "MDA-MB-435", "test": "Growth inhibition of human MDA-MB-435 cells assessed as cell growth at 10^-4 M after 48 hrs by SRB assay", "settings": "MDA-MB-435, 48 h, read-out: Activity"}}}
{"smiles": "Cc1ccc(-c2nc3ccc(Cl)cc3c(=O)n2/N=C/c2ccccc2)cc1", "values": [{"measurement": "inhibition of growth at 10 µM", "setting": "[1]", "value": 44, "unit": "%"}, {"measurement": "inhibition of growth at 10 µM", "setting": "[2]", "value": 86, "unit": "%"}, {"measurement": "growth at 100 µM", "setting": "[3]", "value": 14, "unit": "%"}, {"measurement": "inhibition of growth at 10 µM", "setting": "[4]", "value": 18, "unit": "%"}, {"measurement": "growth at 0.01 µM", "setting": "[5]", "value": 91, "unit": "%"}, {"measurement": "growth at 0.1 µM", "setting": "[6]", "value": 101, "unit": "%"}, {"measurement": "growth at 1 µM", "setting": "[7]", "value": 94, "unit": "%"}, {"measurement": "inhibition of growth at 10 µM", "setting": "[8]", "value": "< 10", "unit": "%"}, {"measurement": "growth at 0.1 µM", "setting": "[9]", "value": 92, "unit": "%"}, {"measurement": "inhibition of growth at 10 µM", "setting": "[10]", "value": 74, "unit": "%"}, {"measurement": "inhibition of growth at 10 µM", "setting": "[11]", "value": 40, "unit": "%"}, {"measurement": "inhibition of growth at 10 µM", "setting": "[12]", "value": 73, "unit": "%"}, {"measurement": "inhibition of growth at 10 µM", "setting": "[13]", "value": 33, "unit": "%"}, {"measurement": "growth at 10 µM", "setting": "[14]", "value": 57, "unit": "%"}, {"measurement": "inhibition of growth at 10 µM", "setting": "[15]", "value": 43, "unit": "%"}, {"measurement": "inhibition of growth at 10 µM", "setting": "[16]", "value": 98, "unit": "%"}, {"measurement": "inhibition of growth at 10 µM", "setting": "[17]", "value": 14, "unit": "%"}, {"measurement": "inhibition of growth at 10 µM", "setting": "[18]", "value": 26, "unit": "%"}, {"measurement": "growth at 10 µM", "setting": "[19]", "value": 86, "unit": "%"}, {"measurement": "inhibition of growth at 10 µM", "setting": "[20]", "value": "< 10", "unit": "%"}, {"measurement": "inhibition of growth at 10 µM", "setting": "[21]", "value": 11, "unit": "%"}, {"measurement": "inhibition of growth at 10 µM", "setting": "[22]", "value": 40, "unit": "%"}, {"measurement": "growth at 1 µM", "setting": "[23]", "value": 79, "unit": "%"}, {"measurement": "inhibition of growth at 10 µM", "setting": "[24]", "value": 23, "unit": "%"}, {"measurement": "growth at 10 µM", "setting": "[25]", "value": 55, "unit": "%"}, {"measurement": "inhibition of growth at 10 µM", "setting": "[26]", "value": "< 10", "unit": "%"}, {"measurement": "inhibition of growth at 10 µM", "setting": "[27]", "value": 41, "unit": "%"}, {"measurement": "inhibition of growth at 10 µM", "setting": "[28]", "value": 34, "unit": "%"}, {"measurement": "growth at 10 µM", "setting": "[29]", "value": 90, "unit": "%"}, {"measurement": "growth at 0.1 µM", "setting": "[30]", "value": 80, "unit": "%"}, {"measurement": "growth at 100 µM", "setting": "[31]", "value": 57, "unit": "%"}]}
